Results taken from ChEMBL document CHEMBL4665829, “Synthesis, Structure-Activity Relationship, and Antimalarial Efficacy of 6-Chloro-2-arylvinylquinolines” (J Med Chem, 2020).
Activity calls are given as the source filed them. The rule behind the calls is not given here.

Legend:
[1] = system: Plasmodium falciparum; test: Antiplasmodial activity against synchronous gametocyte early stage of Plasmodium falciparum 3D7 harboring luc7 incubated for 72 hrs by ONE-Glo luciferase assay; assay type: functional, organism-based; conditions: 3D7, 72 h
Procedure, shortened: (§1)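 Gametocytes of P. falciparum 3D7 luc7 induced by nutrient starvation, cultured in heparin medium to remove asexual stages, Percoll-purified as early (II–III) or late (IV–V) stage. 50,000 gametocytes/well exposed 72 h to a 19-point gradient, 0.038 nM–10 μM. ONE-Glo luciferase read after 5 min. EC50 by nonlinear curve fit; three experiments.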

[2] = Resistant index, ratio of EC50 for antiplasmodial activity against chloroquine-resistant Plasmodium falciparum Dd2 to antiplasmodial activity against chloroquine-sensitive Plasmodium falciparum 3D7; assay type: functional
[3] = system: Plasmodium falciparum; test: Antiplasmodial activity against chloroquine-resistant Plasmodium falciparum Dd2 infected in human erythrocytes assessed as reduction in microbial growth after 72 hrs by SYBR green I staining based fluorescence assay; assay type: functional, organism-based; conditions: Dd2, Erythrocyte
Procedure, shortened: (§2)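 SYBR Green I assay: twofold serial dilutions on P. falciparum cultures at 1% parasitemia, 1% hematocrit, 37 °C, 5% CO₂, 72 h, max 0.1% DMSO. DMSO and CQ as growth and inhibition controls. Plates frozen at −80 °C, thawed, lysed in Tris/saponin/EDTA/Triton buffer with 0.01% SYBR Green I, 1 h dark at room temperature. Fluorescence read at 485 ex/530 em. EC50 by nonlinear dose–response fit.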

[4] = system: Plasmodium falciparum; test: Antiplasmodial activity against chloroquine-sensitive Plasmodium falciparum 3D7 infected in human erythrocytes assessed as reduction in microbial growth after 72 hrs by SYBR green I staining based fluorescence assay; assay type: functional, organism-based; conditions: 3D7, Erythrocyte; procedure, shortened: as §2
[5] = system: HepG2; test: Cytotoxicity against human HepG2 cells assessed as reduction in cell viability after 48 hrs by MTS assay; assay type: cell-based; conditions: HepG2, 48 h
Procedure, shortened: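 HepG2 cells were seeded at 2250 per well and grown 24 h at 37 °C, 5% CO₂. Serial dilutions starting at 25 μM were added for a further 48 h. MTS was then added for 3 h at 37 °C and absorbance read at 490 nm. EC₅₀ came from nonlinear dose–response fits.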

[6] = Selectivity index, ratio of EC50 for cytotoxicity against human HepG2 cells to antiplasmodial activity against chloroquine-resistant Plasmodium falciparum Dd2; assay type: toxicity, cell-based; conditions: read-out: Ratio EC50
[7] = Stability of compound in mouse liver microsomes assessed as parent compound remaining at 1 uM after 60 mins in presence of NADPH by LC-MS analysis; assay type: ADME, Microsome; conditions: 1 h
Procedure, shortened: (§3)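 Mouse liver microsomes (0.5 mg/mL final protein) in 0.1 M phosphate, pH 7.4, with compound at 1 μM, 37 °C with shaking. Aliquots were quenched in cold acetonitrile and centrifuged; LC–MS gave parent peak area at 60 min relative to 0 min.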

[8] = Intrinsic clearance in mouse liver microsomes assessed as parent compound at 1 uM after 60 mins in presence of NADPH by LC-MS analysis; assay type: ADME, Microsome; procedure, shortened: as §3
[9] = system: Plasmodium falciparum; test: Antiplasmodial activity against synchronized chloroquine-resistant Plasmodium falciparum Dd2 reduction in microbial growth 5 times of EC50 treated with compound at 6 to 30 hrs post infection measured after 12 hrs by Giemsa staining-based microscopic analysis; assay type: functional, organism-based
Procedure, shortened: (§4)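 Dd2 cultures tightly synchronized by magnetic separation and sorbitol were dosed at 5 × EC50 at 6, 18, 30 or 42 h post-invasion. Controls: DHA 50 nM, atovaquone 6.6 nM, DMSO 0.1%. Sampled every 12 h for Giemsa thin smears and for flow cytometry: glutaraldehyde/paraformaldehyde fixation, Triton permeabilization, RNAse, 500 nM YOYO-1, 500,000 events/sample. Three independent biological replicates.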

[10] = system: Plasmodium falciparum; test: Antiplasmodial activity against synchronized chloroquine-resistant Plasmodium falciparum Dd2 reduction in microbial growth 5 times of EC50 treated with compound at 6 to 30 hrs post infection measured after 12 hrs by YOYO-1 staining-based flow cytometric analysis; assay type: functional, organism-based; procedure, shortened: as §4
[11] = system: Plasmodium falciparum; test: Antiplasmodial activity against synchronized chloroquine-resistant Plasmodium falciparum Dd2 reduction in microbial growth at 5 times of EC50 treated with compound at 42 hrs post infection measured after 12 hrs by Giemsa staining-based microscopic analysis; assay type: functional, organism-based; procedure, shortened: as §4
[12] = system: Plasmodium falciparum; test: Antiplasmodial activity against synchronized chloroquine-resistant Plasmodium falciparum Dd2 reduction in microbial growth 5 times of EC50 treated with compound at 42 hrs post infection measured after 12 hrs by YOYO-1 staining-based flow cytometric analysis; assay type: functional, organism-based; procedure, shortened: as §4
[13] = system: Plasmodium falciparum; test: Induction of morphological changes in chloroquine-resistant Plasmodium falciparum Dd2 assessed as appearance of membrane-bound structure at 5 times of EC50 measured after 1.5 to 12 hrs by TEM analysis; assay type: functional, organism-based; conditions: time hrs 1.5-12
Procedure, shortened: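 Fixed in 2% paraformaldehyde/2.5% glutaraldehyde in cacodylate pH 7.4, post-fixed in 1% OsO₄, en bloc 1% uranyl acetate, ethanol-dehydrated, Eponate-embedded. 95 nm sections stained with uranyl acetate/lead citrate for TEM.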

[14] = system: Plasmodium falciparum; test: Parasiticidal activity against chloroquine-resistant Plasmodium falciparum Dd2 infected in RBC assessed as reduction in parasitemia at 5 times of EC50 incubated for 6 to 48 hrs followed by compound washout and then incubated for 96 hrs by Giemsa staining based microscopic analysis; assay type: functional, organism-based; conditions: time hrs 6-48
Procedure, shortened: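 Controls: 0.15% DMSO, DHA 50 nM, atovaquone 6.6 nM. Drug removed by three RPMI washes, then parasitemia followed daily for 96 h by Giemsa thin smears. Three independent biological replicates.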

[15] = system: Plasmodium falciparum; test: Antiplasmodial activity against synchronous gametocyte late stage of Plasmodium falciparum 3D7 harboring luc7 incubated for 72 hrs by ONE-Glo luciferase assay; assay type: functional, organism-based; conditions: 3D7, 72 h; procedure, shortened: as §1
[16] = system: Hemozoin; test: Inhibition of beta-hematin formation at 12.5 to 200 uM after 16 hrs by inverted microscopic analysis; conditions: dose microM 12.5-200, time 16.0 hrs
Procedure, shortened: (§5)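 Hemin (2 mM stock in 0.1 M NaOH; 100 μM final), propionate buffer pH 5.2 and sonicated phosphatidylcholine were incubated with a compound concentration series for 16 h at 37 °C with gentle shaking. Crystals were imaged by inverted microscope before quenching with 7.5% SDS in bicarbonate, pH 9.1. Free hemin was measured at 405 nm against a 0–16 μM calibration. Three independent experiments.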

[17] = system: Plasmodium berghei; test: Antiplasmodial activity against Plasmodium berghei ANKA expressing luciferase infected in Swiss Webster mouse at 100 mg/kg, po for 5 days using monophosphate salt form of compound by luminescence based assay; assay type: functional, organism-based; conditions: time 5.0 day
Procedure, shortened: (§6)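 Female Swiss Webster mice got 10³ RBC infected with luciferase-expressing P. berghei ANKA. From 48 h post-infection, groups of five were gavaged once daily for 5 days in 2% methylcellulose/0.5% Tween 80, against a vehicle control. On day 7, mice received 150 mg/kg D-luciferin in PBS, and bioluminescence was imaged by IVIS as a measure of parasite load.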

[18] = system: Plasmodium berghei; test: Antiplasmodial activity against Plasmodium berghei ANKA expressing luciferase infected in Swiss Webster mouse at 25 mg/kg, po for 5 days using monophosphate salt form of compound by luminescence based assay; assay type: functional, organism-based; conditions: time 5.0 day; procedure, shortened: as §6
[19] = system: Plasmodium berghei; test: Antiplasmodial activity against Plasmodium berghei ANKA expressing luciferase infected in BALB/c mouse assessed as mean survival days at 100 mg/kg, po for 4 days using monophosphate salt form of compound (reference value: 8 day); assay type: functional; conditions: time 4 day
[20] = Toxicity in BALB/c mouse infected with Plasmodium berghei ANKA expressing luciferase assessed as hunched posture at 25 to 100 mg/kg, po for 4 days measured up to 30 days; assay type: organism-based; conditions: in vivo, 96 h, dose 25-100 mg/kg, time 4 day
Procedure, shortened: (§7)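 Female BALB/c mice (10 weeks, ~20 g), five per group, were inoculated i.p. with 10⁶ P. berghei ANKA 676m1cl1-parasitized RBC. Oral gavage in 2% methylcellulose/0.5% Tween 80, once daily for 4 days starting 4 h post-infection, against a vehicle control. Tail-blood Giemsa smears from day 4. Signs and body weight were followed. Sacrifice at 40% parasitemia; cure meant a negative smear at day 30. Kaplan–Meier, log-rank.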

[21] = Toxicity in BALB/c mouse infected with Plasmodium berghei ANKA expressing luciferase assessed as hypotrichosis at 25 to 100 mg/kg, po for 4 days measured up to 30 days; assay type: organism-based; conditions: in vivo, 96 h, dose 25-100 mg/kg, time 4 day; procedure, shortened: as §7
[22] = Toxicity in BALB/c mouse infected with Plasmodium berghei ANKA expressing luciferase assessed as reduction in mobility at 25 to 100 mg/kg, po for 4 days measured up to 30 days; assay type: organism-based; conditions: in vivo, 96 h, dose 25-100 mg/kg, time 4 day; procedure, shortened: as §7
[23] = Toxicity in BALB/c mouse infected with Plasmodium berghei ANKA expressing luciferase assessed as reduction in weight at 25 to 100 mg/kg, po for 4 days measured up to 30 days; assay type: organism-based; conditions: in vivo, 96 h, dose 25-100 mg/kg, time 4 day; procedure, shortened: as §7
[24] = system: Plasmodium berghei; test: Antiplasmodial activity against Plasmodium berghei ANKA expressing luciferase infected in BALB/c mouse at 25 mg/kg, po for 4 days using monophosphate salt form of compound by Giemsa staining based microscopic analysis; assay type: functional, organism-based; conditions: time 4.0 day; procedure, shortened: as §7
[25] = Half life in mouse liver microsomes at 1 uM after 60 mins in presence of NADPH by LC-MS analysis; assay type: ADME, Microsome; conditions: 1 h; procedure, shortened: as §3
[26] = system: Plasmodium falciparum; test: Antiplasmodial activity against late trophozoite synchronized chloroquine-resistant Plasmodium falciparum Dd2 reduction in microbial growth at 5 times of EC50 after 12 hrs by Giemsa staining-based microscopic analysis; assay type: functional, organism-based; procedure, shortened: as §4
[27] = system: Plasmodium falciparum; test: Antiplasmodial activity against late trophozoite synchronized chloroquine-resistant Plasmodium falciparum Dd2 reduction in microbial growth at 5 times of EC50 after 12 hrs by YOYO-1 staining-based flow cytometric analysis; assay type: functional, organism-based; procedure, shortened: as §4
[28] = system: Hemozoin; test: Inhibition of beta-hematin formation after 16 hrs by inverted microscopic analysis; conditions: dose microM 12.5-200, time 16.0 hrs; procedure, shortened: as §5
[29] = system: Plasmodium falciparum; test: Potency index, ratio of EC50 for UCF501 to test compound EC50 for antiplasmodial activity against chloroquine-resistant Plasmodium falciparum Dd2 infected in human erythrocytes assessed as reduction in microbial growth after 72 hrs by SYBR green I staining based fluorescence assay; assay type: functional, Erythrocyte; procedure, shortened: as §2

SMILES	EC50 [1] [nM]	Ratio EC50 [2]	EC50 [3] [nM]	EC50 [4] [nM]	EC50 [5] [nM]	selectivity ratio [6]	Stabilty [7] [%]	CLH [8] [µL/min/mg]	Activity [14]	EC50 [15] [nM]	Activity [17]	Activity [18]	also measured
CN(C)CCNc1cc(/C=C/c2ccc(C(F)(F)F)cc2)nc2ccc(Cl)cc12	472	0.6	10.9	16.8	11200	1030	67.1	13.3	Active	394	Active	Active	Activity [9]: Active; Activity [10]: Active; Activity [11]: inactive; Activity [12]: inactive; Activity [13]: Active; inhibition [16]: inactive; MSD [19]: 30 days; Activity [20]: Non-Toxic; Activity [21]: Non-Toxic; Activity [22]: Non-Toxic; Activity [23]: Non-Toxic; Activity [24]: Active
CN(C)CCNc1cc(/C=C/c2ccc(F)cc2)nc2ccc(Cl)cc12	591	0.6	4.8	8.7	5330	1110	47.1	25.1	Active	2050	Active	Active	t1/2 [25]: 55.2 min; Activity [26]: Active; Activity [27]: Active; inhibition [28]: Dose-dependent effect; Ratio EC50 [29]: 14
